Ten compounds from ChEMBL document CHEMBL1141444, “Sorbifolivaltrates A-D, diene valepotriates from Valeriana sorbifolia(1)” (J Nat Prod, 2007) can be followed below.

The nature of the assay: Cytotoxicity against human PC3M cells by MTT assay. The note with it: PC-3M. It is filed as functional, cell-based. The essentials: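 Human metastatic prostate PC-3M cells seeded at 2000/well, recovered overnight; serial drug dilutions in medium added in quadruplicate, DMSO as negative and doxorubicin as positive control. Incubated about 40 h at 37 °C, 5% CO2, then MTT 0.4 mg/mL for 4 h; medium removed, DMSO added, absorbance read at 650 nm. Percent inhibition plotted to derive IC50.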
For `CC(=O)O[C@H]1C=C2C(COC(=O)CC(C)C)=CO[C@@H](OC(=O)CC(C)C)[C@@H]2[C@@]12CO2`, the IC50 – broadly, the point on the concentration scale where inhibition reaches its midpoint – is 3.1 µM. The result for `CC(=O)OCC1=CO[C@@H](OC(=O)C=C(C)C)[C@H]2C1=C[C@H](OC(=O)CC(C)C)[C@]2(O)COC(=O)CC(C)C` reads 8.9 µM; that for `CCC(C)CC(=O)O[C@H]1C=C2C(COC(C)=O)=CO[C@@H](OC(=O)C=C(C)C)[C@@H]2[C@@]1(O)COC(=O)CC(C)C` (stereo not given in full), 7.3 µM.

`CCC(C)CC(=O)O[C@H]1C=C2C(COC(C)=O)=CO[C@@H](OC(=O)C=C(C)C)[C@@H]2[C@@]12CO2` (stereo not given in full) had a half-maximal inhibitory concentration (IC50) of 12.2 µM. `CC(C)CC(=O)OCC1=CO[C@@H](OC(=O)CC(C)(C)O)[C@H]2C1=C[C@H](OC(=O)CC(C)C)[C@]2(O)COC(=O)CC(C)C` yielded an IC50 of 8.9 µM. The result for `CC(=O)OCC1=CO[C@@H](OC(=O)C=C(C)C)[C@H]2C1=C[C@H](OC(=O)CC(C)C)[C@]21CO1` reads 20 µM; that for `CC(=O)OCC1=CO[C@@H](OC(=O)CC(C)(C)O)[C@H]2C1=C[C@H](OC(=O)CC(C)C)[C@]2(O)COC(=O)CC(C)C`, 11.1 µM; that for `CC(C)=CC(=O)O[C@@H]1OC=C(COC(=O)CC(C)C)C2=C[C@H](OC(=O)CC(C)C)[C@]3(CO3)[C@H]21`, 2.6 µM. The result for `COc1cccc2c1C(=O)c1c(O)c3c(c(O)c1C2=O)C[C@@](O)(C(=O)CO)C[C@@H]3O[C@H]1C[C@H](N)[C@H](O)[C@H](C)O1` [DOXORUBICIN] reads 1.26 µM; that for `CC(=O)OCC1=CO[C@@H](OC(=O)CC(C)C)[C@H]2C1=C[C@H](OC(=O)CC(C)C)[C@]21CO1` [VALTRATE], 1.7 µM.
